Results from ChEMBL document CHEMBL1681674, “Synthesis of 3-phenylpyrazolopyrimidine-1,2,3-triazole conjugates and evaluation of their Src kinase inhibitory and anticancer activities” (Bioorg Med Chem Lett, 2011).
pIC50: −log10 of the molar value.

What was measured:
[1] = molecular target: T1, Proto-oncogene tyrosine-protein kinase Src (Homo sapiens, UniProt P12931); assay: Inhibition of GST-fussed c-SRC up to 250 uM after 30 mins
Procedure, shortened: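 Src kinase enzyme inhibition was assessed at concentrations up to 250 μM.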

[2] = molecular target: T1, Proto-oncogene tyrosine-protein kinase Src; assay: Inhibition of GST-fussed c-SRC after 30 mins
HT-29 [3] = assay: Cytotoxicity against c-SRC expressing human HT-29 cells assessed as inhibition of cell proliferation at 50 uM after 72 hrs relative to control; assay type: functional; settings: HT-29, 72 h
Procedure, shortened: (§1)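 Proliferation of SK-Ov-3, MDA-MB-361 and HT-29 cells was measured after 72 h exposure at 50 μM. Growth is expressed as a percentage of the DMSO vehicle control, set at 100%, with no compound. All experiments were run in triplicate.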

SK-OV-3 [4] = assay: Cytotoxicity against c-SRC expressing human SKOV3 cells assessed as inhibition of cell proliferation at 50 uM after 72 hrs relative to control; assay type: functional; settings: SK-OV-3, 72 h; procedure, shortened: as §1
MDA-MB-361 [5] = assay: Cytotoxicity against c-SRC expressing human MDA-MB-361 cells assessed as inhibition of cell proliferation at 50 uM after 72 hrs relative to control; assay type: functional; settings: MDA-MB-361, 72 h; procedure, shortened: as §1
HT-29 [6] = assay: Cellular uptake in c-SRC expressing human HT-29 cells; assay type: ADME, cell-based
MDA-MB-361 [7] = assay: Cellular uptake in c-SRC expressing human MDA-MB-361 cells; assay type: ADME, cell-based
SK-OV-3 [8] = assay: Cellular uptake in c-SRC expressing human SKOV3 cells; assay type: ADME, cell-based

T1 sequence (P12931 2-536 limits assumed): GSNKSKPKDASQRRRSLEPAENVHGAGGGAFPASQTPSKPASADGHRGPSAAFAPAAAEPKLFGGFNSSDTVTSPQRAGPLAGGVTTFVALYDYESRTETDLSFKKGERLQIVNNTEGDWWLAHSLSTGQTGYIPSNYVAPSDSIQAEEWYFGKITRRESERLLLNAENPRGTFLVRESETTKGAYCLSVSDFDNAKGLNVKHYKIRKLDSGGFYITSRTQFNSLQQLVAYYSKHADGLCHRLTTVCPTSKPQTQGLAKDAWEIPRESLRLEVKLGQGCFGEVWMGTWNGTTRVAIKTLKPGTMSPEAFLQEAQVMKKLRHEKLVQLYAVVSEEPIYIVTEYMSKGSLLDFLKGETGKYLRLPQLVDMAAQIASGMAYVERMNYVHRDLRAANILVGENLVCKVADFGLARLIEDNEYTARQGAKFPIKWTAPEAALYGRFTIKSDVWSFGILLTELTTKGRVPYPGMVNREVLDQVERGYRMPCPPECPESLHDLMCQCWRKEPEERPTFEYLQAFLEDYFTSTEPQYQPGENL

| pIC50 [2] | Compound | also measured |
| --- | --- | --- |
|  | Nc1ncnc2c1c(-c1ccccc1)nn2CCn1cc(Cc2ccccc2)nn1 | inhibition [1]: < 10% |
| < 4.12 | CCCCCCCCCCc1cn(CCn2nc(-c3ccccc3)c3c(N)ncnc32)nn1 |  |
| 5.21 | [N-]=[N+]=NCCn1nc(-c2ccccc2)c2c(N)ncnc21 |  |
| < 4.12 | Nc1ncnc2c1c(-c1ccccc1)nn2Cc1cn(CC(=O)c2cccs2)nn1 |  |
|  | Nc1ncnc2c1c(-c1ccccc1)nn2CCn1cc(CCCCl)nn1 | inhibition at 50 µM (HT-29 [3]): 57%; inhibition [1]: < 10% |
| 4.76 | COc1ccc(-c2cn(CCn3nc(-c4ccccc4)c4c(N)ncnc43)nn2)cc1 | inhibition at 50 µM (SK-OV-3 [4]): 58%; inhibition at 50 µM (HT-29 [3]): 73% |
| < 4.12 | Cc1ccc(C(=O)Cn2cc(Cn3nc(-c4ccccc4)c4c(N)ncnc43)nn2)cc1 |  |
| 5.04 | Nc1ncnc2c1c(-c1ccccc1)nn2Cc1cn(CC(=O)CCCO)nn1 |  |
| < 4.12 | CC(=O)c1ccc(-c2cn(CCn3nc(-c4ccccc4)c4c(N)ncnc43)nn2)cc1 |  |
| < 4.12 | Nc1ncnc2c1c(-c1ccccc1)nn2Cc1cn(CC(=O)c2ccc(Cl)cc2)nn1 |  |
| 4.64 | Nc1ncnc2c1c(-c1ccccc1)nn2Cc1cn(CC(=O)Nc2ccccc2)nn1 | inhibition at 50 µM (MDA-MB-361 [5]): 51% |
| 5.25 | CCCCCCc1cn(CCn2nc(-c3ccccc3)c3c(N)ncnc32)nn1 | Drug uptake (HT-29 [6]): Active; Drug uptake (MDA-MB-361 [7]): Active; Drug uptake (SK-OV-3 [8]): Active |
|  | Nc1ncnc2c1c(-c1ccccc1)nn2Cc1cn(CC(=O)CCc2cccc3ccccc23)nn1 | inhibition at 50 µM (SK-OV-3 [4]): 48%; inhibition [1]: < 10% |
| 4.79 | Nc1ncnc2c1c(-c1ccccc1)nn2Cc1cn(CC(=O)Nc2ccc(F)cc2)nn1 |  |
| 4.53 | Nc1ncnc2c1c(-c1ccccc1)nn2CCn1cc(-c2ccc(F)cc2)nn1 | inhibition at 50 µM (MDA-MB-361 [5]): 49% |
| < 4.12 | CCCCc1cn(CCn2nc(-c3ccccc3)c3c(N)ncnc32)nn1 |  |
| < 4.12 | Nc1ncnc2c1c(-c1ccccc1)nn2Cc1cn(CC(=O)Nc2ccc(Cl)cc2)nn1 |  |
| 4.90 | CCOC(=O)Cn1cc(Cn2nc(-c3ccccc3)c3c(N)ncnc32)nn1 |  |
| < 4.12 | Nc1ncnc2c1c(-c1ccccc1)nn2Cc1cn(CC(=O)c2ccccc2)nn1 |  |
| < 4.12 | CCCCCCCc1cn(CCn2nc(-c3ccccc3)c3c(N)ncnc32)nn1 |  |
